How the values were obtained:
Mus musculus = assay: Analgesic activity in sc dosed ddY mouse assessed as inhibition of acetic acid-induced abdominal stretching pretreated for 30 mins followed by acetic acid challenge measured for 5 to 20 mins; format: functional; settings: Abdomen
Procedure, shortened: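 Compound suspended in 1% gum arabic, given sc to mice; 30 min later 0.6% acetic acid ip at 0.1 mL/10 g body weight. Mouse counted protected if no stretching from 5 to 20 min after acid; ED50 by Litchfield–Wilcoxon method.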

Rattus norvegicus [1] = assay: Antiinflammatory activity in Wistar rat assessed as inhibition of carrageenan-induced paw edema at 100 mg/kg, po pretreated for 30 mins followed by carrageenan challenge measured after 3 hrs relative to control; format: functional
Procedure, shortened: (§1)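 Male Wistar rats (120-150 g), six per group, dosed orally with compound suspended in 1% gum arabic; 30 min later 0.1 mL 1% carrageenan injected sc into hind paw plantar surface. Edema measured at 3 h; percent inhibition calculated against carrageenan-only animals.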

Rattus norvegicus [2] = assay: Antiinflammatory activity in Wistar rat assessed as inhibition of carrageenan-induced paw edema at 50 mg/kg, po pretreated for 30 mins followed by carrageenan challenge measured after 3 hrs relative to control; format: functional; procedure, shortened: as §1
Rattus norvegicus [3] = assay: Antiinflammatory activity in Wistar rat assessed as inhibition of carrageenan-induced paw edema at 25 mg/kg, po pretreated for 30 mins followed by carrageenan challenge measured after 3 hrs relative to control; format: functional; procedure, shortened: as §1
[4] = Acute toxicity in ip dosed ddY mouse measured after 72 hrs; format: organism-based; settings: in vivo

| Compound | ED50 (Mus musculus) [mg/kg] | inhibition in vivo at 100 mg/kg (Rattus norvegicus [1]) [%] | inhibition in vivo at 50 mg/kg (Rattus norvegicus [2]) [%] | inhibition in vivo at 25 mg/kg (Rattus norvegicus [3]) [%] | LD50 at 72 h [4] [mg/kg] |
| --- | --- | --- | --- | --- | --- |
| C=CCOc1c(N2CCOCC2)cnn(C)c1=O | 90 | 17.4 | 5.2 | – | – |
| Cn1ncc(Cl)c(Cl)c1=O | > 100 | 23.2 | -8.9 | – | – |
| Cn1ncc(N2CCOCC2)c(Cl)c1=O | 35 | 38.9 | 32.2 | 15.2 | 75 |
| Cn1ncc(N2CCOCC2)c(O)c1=O | > 100 | 16.6 | 8.2 | – | – |
| Cn1ncc(O)c(Cl)c1=O | > 100 | -5.8 | – | – | – |
| CCOc1c(NC)cnn(C)c1=O | 55 | 31.1 | 4.5 | -1.1 | 400 |
| CCCNc1cnn(C)c(=O)c1OCC | 72 | 38 | 8 | 2 | – |
| CCOc1c(N(C)C)cnn(C)c1=O | 86 | 49.5 | 30.7 | 27.5 | 305 |
| CCOc1c(N(CC)CC)cnn(C)c1=O | 70 | 32.5 | 1.7 | – | – |
| C=CCN(CC=C)c1cnn(C)c(=O)c1OCC | 82 | 12.9 | -5.2 | – | – |
| CCOc1c(N2CCSCC2)cnn(C)c1=O | > 100 | 11.8 | 6.2 | – | – |
| CCOc1c(N2CCCCC2)cnn(C)c1=O | 86 | 14.1 | -5.4 | – | – |
| CCOc1c(N2CCCC2)cnn(C)c1=O | > 100 | 23 | -2.3 | – | – |
| CCOc1c(N2CCN(C)CC2)cnn(C)c1=O | 82 | 12.3 | 10.2 | – | – |
| CCOc1c(Nc2ccccc2)cnn(C)c1=O | 36 | 4.9 | – | – | – |
| COc1c(N2CCOCC2)cnn(C)c1=O | 72 | 43.4 | 23.2 | 11 | 600 |
| CCCOc1c(N2CCOCC2)cnn(C)c1=O | 23 | 34.9 | 32.4 | 4.5 | 500 |
| CC(C)Oc1c(N2CCOCC2)cnn(C)c1=O | 86 | 7.2 | – | – | – |

| Compound | ED50 (Mus musculus) [mg/kg] | inhibition in vivo at 100 mg/kg (Rattus norvegicus [1]) [%] | inhibition in vivo at 50 mg/kg (Rattus norvegicus [2]) [%] | inhibition in vivo at 25 mg/kg (Rattus norvegicus [3]) [%] | LD50 at 72 h [4] [mg/kg] |
| --- | --- | --- | --- | --- | --- |
| CCCCOc1c(N2CCOCC2)cnn(C)c1=O | 41 | 28.8 | -2.8 | – | 440 |
| CCCCCOc1c(N2CCOCC2)cnn(C)c1=O | 29 | 20.7 | 2.4 | – | 420 |
| CCOc1c(N2CCOCC2)cnn(CC)c1=O | 95 | 58.4 | 25.4 | 8.3 | 380 |
| CCCn1ncc(N2CCOCC2)c(OCC)c1=O | > 100 | 32.4 | 3.5 | – | – |
| CCOc1c(N2CCOCC2)cnn(C(C)C)c1=O | > 100 | 22.2 | 2.1 | – | – |
| CCCCn1ncc(N2CCOCC2)c(OCC)c1=O | > 100 | 18.3 | – | – | – |
| C/C=C/n1ncc(N2CCOCC2)c(OCC)c1=O | > 100 | 3.1 | – | – | – |
| C=CCn1ncc(N2CCOCC2)c(OCC)c1=O | 18 | 23.5 | 1.2 | – | 550 |
| CCOc1c(N2CCOCC2)cn[nH]c1=O | > 100 | 9.2 | – | – | – |
| CCOc1ccnn(C)c1=O | > 100 | -12.2 | – | – | – |
| Cn1ncccc1=O | 65 | 4.5 | – | – | – |
| O=c1cccn[nH]1 | > 100 | 6.3 | – | – | – |
| Cn1ncc(N2CCOCC2)cc1=O | > 100 | -5.6 | – | – | – |
| Cc1c(N(C)C)c(=O)n(-c2ccccc2)n1C [AMINOPYRINE] | 46 | 48.2 | 25 | 11 | 420 |
| CCOc1c(N2CCOCC2)cnn(C)c1=O [EMORFAZONE] | 41 | 55 | 38.8 | 20.2 | 700 |
| CCCCC1C(=O)N(c2ccccc2)N(c2ccccc2)C1=O [PHENYLBUTAZONE] | > 100 | 40.6 | 35 | 18 | 420 |
| c1ccnnc1 [PYRIDAZINE] | > 100 | -2.4 | – | – | – |

From ChEMBL document CHEMBL3227987, “A new nonsteroidal analgesic-antiinflammatory agent. Synthesis and activity of 4-ethoxy-2-methyl-5-morpholino-3(2H)-pyridazinone and related compounds” (J Med Chem, 1979)
